# Experimental data reported in ChEMBL document CHEMBL3272264, “(+)- and (-)-3-Methoxycyproheptadine. A comparative evaluation of the antiserotonin, antihistaminic, anticholinergic, and orexigenic properties with cyproheptadine” (1977).
# Assays:
# Type in all cases: functional
# Rattus norvegicus = experiment: Antiserotonin activity against po dosed Sprague-Dawley rat assessed as inhibition of serotonin-induced edema of right hind paw compound administered 1 hr prior to serotonin challenge
# Outline: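 Male rats, 140-210 g, dosed orally 1 h before 5 µg serotonin (base) into the right hind paw; saline (0.05 mL) into the left paw. Feet removed and weighed 30 min later; percent inhibition of serotonin weight gain versus saline paw. Doses 0.156-80 mg/kg, 4-16 rats per dose. ED50 from log-dose regression.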
# Cavia porcellus = experiment: Antihistaminic activity against ip dosed Duncan-Harley guinea pig assessed as inhibition of histamine aerosol-induced bronchoconstriction compound administered 30 mins prior to histamine challenge
# Outline: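 Guinea pigs of either sex, 200-300 g. Compound given ip as a suspension in 1% methylcellulose. 30 min later, 3-min exposure to histamine aerosol (0.5% base) in individual chambers, then 10 min observation. Dose range 0.031-6.25 mg/kg, 3-4 levels, 5-10 animals per level. ED50 is the dose protecting 50% from bronchoconstriction death, from log-dose regression.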
# Mus musculus = experiment: Anticholinergic activity in po dosed CF-1 mouse assessed as dose required to increase pupil diameter to 1.5 micrometer after 1 hr
# Outline: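 Female CF-1 mice dosed orally, five dose levels, ten mice per dose. Pupil diameter measured with an ocular micrometer 1 h after dosing. ED1.5 is the dose raising pupil diameter to 1.5 micrometer units, derived by regression of response on log dose (Finney).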
# Felis catus [1] = experiment: Orexigenic activity in cat assessed as food consumption at 0. 25 mg/kg, po (reference value: 179 +/- 31 g)
# Felis catus [2] = experiment: Orexigenic activity in cat assessed as food consumption at 0.0312 mg/kg, po (reference value: 126 +/- 26 to 155 +/- 33 g)
# Felis catus [3] = experiment: Orexigenic activity in cat assessed as food consumption at 0.25 mg/kg, po (reference value: 118 +/- 52 to 143 +/- 37 g)
# Felis catus [4] = experiment: Orexigenic activity in cat assessed as food consumption at 0. 0312 mg/kg, po (reference value: 107 +/- 29 to 146 +/- 24 g)
# Felis catus [5] = experiment: Orexigenic activity in cat assessed as food consumption at 0. 25 mg/kg, po (reference value: 119 +/- 39 to 155 +/- 34 g)
# Felis catus [6] = experiment: Orexigenic activity in cat assessed as food consumption at 0. 0312 mg/kg, po (reference value: 126 +/- 34 to 150 +/- 52 g)
# Felis catus [7] = experiment: Orexigenic activity in cat assessed as food consumption at 0. 25 mg/kg, po (reference value: 114 +/- 25 to 147 +/- 42 g)
Structure (SMILES),ED50 (Rattus norvegicus) [mg/kg],ED50 (Cavia porcellus) [mg/kg],ED (Mus musculus) [mg/kg],Activity (Felis catus [1]) [g],Activity (Felis catus [2]) [g],Activity (Felis catus [3]) [g],Activity (Felis catus [4]) [g],Activity (Felis catus [5]) [g],Activity (Felis catus [6]) [g],Activity (Felis catus [7]) [g]
CN1CCC(=C2c3ccccc3C=Cc3ccccc32)CC1 [CYPROHEPTADINE],0.24,0.077,6,220,–,–,–,–,–,–
COc1ccc2c(c1)C(=C1CCN(C)CC1)c1ccccc1C=C2,–,–,–,–,110,143,115,140,131,134
